Screening results deposited in PubChem BioAssay by several laboratories.
Only some compounds are listed: those with a hit (about 3.3% of all), similar ones and a draw of the others.
ABCG2 inh = inhibitors of human ABCG2 transporter, ABCB1 counter-screen; IgMXP3 cells, JC-1 efflux, flow cytometry; inhibition, % at 6.6 µM; 190,000 compounds, 0.1% hits;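 active = inhibition above 80%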;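 also: 0% = DMSO and 100% = nicardipine control wells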
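Measure – % inhibition of efflux relative to nicardipine and DMSO · Test system – ABCG2 IgMXP3 and barcoded ABCB1 CCRF-Adr cell mix · Control set – nicardipine as high control, DMSO as low control · Compound – one concentration, 6.6 µM final · Signal – flow cytometry of retained JC-1 fluorescence · Timing – 10 min exposure at 25 °C with rotation, no wash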
Cl transport mod = modulates chloride dependent transport by human KCC2; KCC2 cells, thallium flux FluoZin-2 fluorescence; AID 1456; B-score of Tl+ flux slope (higher = more flux/activation; lower = inhibition) at 10 µM; 190,000 compounds, 2.2% hits;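 active = thallium flux slope and its plate-corrected score both differing from the plate sample mean at a set confidence after two filtering rounds, in either direction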;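 also: slope of fluorescence scaled to starting intensity during 10 to 20 s after thallium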
ROMK mod = human ROMK K+ channel modulation, primary screen. 130,000 compounds, 2% hits. AID 1918. P48048. B-score at 10 µM. Tet-inducible ROMK, thallium flux fluorescence; actives lie on both sides;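 active = signal ratio slope over the read window, or its plate-corrected B-score, at least 3 SD from the plate mean, either direction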;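 also: B-score of the F/F0 ratio slope over 7 to 12 s after thallium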
PMI act satM6P = activators of human phosphomannose isomerase at near-saturating mannose 6-phosphate; activation factor at 20 µM; coupled PMI enzyme assay, resazurin fluorescence, 20 min; stronger effect = higher value; 1 = untreated enzyme, 0 = substrate-free blank; P34949; 190,000 compounds, 0.34% hits;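 active = activation factor of 2 or more at 20 µM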
Target sequence (P34949 whole entry, looked up): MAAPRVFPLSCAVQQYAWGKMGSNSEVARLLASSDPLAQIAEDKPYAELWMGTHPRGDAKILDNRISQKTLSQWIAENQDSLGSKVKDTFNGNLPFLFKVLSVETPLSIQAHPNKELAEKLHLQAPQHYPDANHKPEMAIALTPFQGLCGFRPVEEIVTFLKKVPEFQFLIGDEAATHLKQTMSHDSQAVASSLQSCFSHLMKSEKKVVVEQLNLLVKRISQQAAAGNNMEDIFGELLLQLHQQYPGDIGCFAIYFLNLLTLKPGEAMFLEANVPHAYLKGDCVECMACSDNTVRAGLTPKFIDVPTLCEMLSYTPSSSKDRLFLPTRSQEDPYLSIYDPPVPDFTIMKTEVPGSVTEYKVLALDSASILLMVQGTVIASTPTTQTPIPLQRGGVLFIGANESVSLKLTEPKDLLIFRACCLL
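assay system = human phosphomannose isomerase with PGI, G6PDH, diaphorase coupling enzymes | quantity = 15 ng/mL PMI | incubation = enzyme reaction with compound 20 min at room temperature | medium = HEPES pH 7.4 buffer with MgCl2 and Tween-20 | compound dosing = one concentration, 20 µM, in 1% DMSO | measured by = Diaphorase-driven resazurin-to-resorufin fluorescence, excitation 544, emission 590 nm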
PMI act = increases human mannose-6-phosphate isomerase activity; AID 1214; 190,000 compounds, 0.005% hits; purified human PMI, coupled resazurin fluorescence, 20 min; stronger effect = higher value; 1 = vehicle control, 0 substrate-free wells; activation factor at 20 µM;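 active = activation factor of 2 or more at 20 µM, relative to plate controls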
ABCB1 inh = blocks JC-1 efflux by human ABCB1 transporter. CCRF-Adr cells, flow cytometry. inhibition, % at 6.6 µM. 190,000 compounds, 0.067% hits. AID 1326; in the data active = inhibition above about 40%;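 also: 0% = vehicle and 100% = reference inhibitor; higher value means more JC-1 retained so stronger ABCB1 efflux block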
KCC2 sec1 = KCC2 (human) modulation, secondary assay. shares compounds with Cl transport mod. HEK293-KCC2, thallium flux, FluoZin2 fluorescence; stronger effect = higher value. normalised thallium flux (F/F0 slope) at 10 µM. 3,700 compounds, 15% hits. AID 1713;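 active = thallium flux slope above the same plate's solvent-only control mean plus 3 SD; inconclusive = the two replicate wells disagree; inactive = no significant difference from solvent-only control wells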
KCC2 bumet counter = thallium flux despite bumetanide block in KCC2 cells, secondary assay 3. shares compounds with Cl transport mod. HEK293-KCC2 + bumetanide/ouabain, thallium flux FluoZin2; stronger effect = higher value. 3,700 compounds, 49% hits. AID 1714. normalized thallium flux at 10 µM;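 active = thallium entry rate above the same plate's blocked-transporter control wells by more than 3 SD; inconclusive = the two repeat wells disagree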;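 also: raw slope of fluorescence over initial fluorescence between 10 and 20 s after thallium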
KCC2 secondary2 = confirmation of human KCC2 transport modulators; normalized thallium flux at 10 µM; shares compounds with Cl transport mod; AID 1715; 3,700 compounds, 23% hits; HEK293-KCC2, thallium flux FluoZin2 fluorescence; actives lie on both sides; F/F0 rise rate, 10–20 s post-thallium;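 active = thallium flux slope more than 3 SD above or below the plate's solvent-only control mean, mostly below; inconclusive = the two repeat wells disagreed; inactive = no significant shift from solvent-only controls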;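 also: raw slope with 0.1% DMSO as baseline and bumetanide as block control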
HEK counter1 = counter-screen for KCC2 modulators: effect in parental HEK293 cells; shares compounds with Cl transport mod; thallium flux FluoZin2, ouabain; baseline-ratio fluorescence slope, 10–20 s after thallium; thallium flux rate (normalised fluorescence) at 10 µM; 3,700 compounds, 46% hits;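 active = thallium flux rate significantly above the same plate's solvent-only control wells, beyond their mean plus 3 SD; inconclusive = the two replicate wells gave conflicting results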
KCC2 retest ouab = modulates human KCC2 on retest with ouabain. shares compounds with Cl transport mod. HEK293-KCC2, thallium flux FluoZin2 fluorescence; bidirectional: low = inhibitor, high = activator. raw Tl+ flux slope (below DMSO = inhibition, above = activation) at 10 µM. 3,700 compounds, 48% hits;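 active = thallium flux slope beyond 3 SD from same-plate DMSO control mean in most replicates, usually higher, sometimes lower; inconclusive = repeat tests gave conflicting results; inactive = no significant difference from controls in most replicates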;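 also: slope of initial-normalized fluorescence between seconds 10 and 20 after thallium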
HEK counter2 = acts in parental HEK cells, second KCC2 counter-screen. shares compounds with Cl transport mod. HEK293 parental, thallium flux FluoZin-2 fluorescence slope. thallium flux slope at 10 µM. 3,700 compounds, 33% hits;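 active = thallium flux slope above the same plate's solvent-control mean plus 3 SD in both duplicate wells; inconclusive = duplicate wells that disagreed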;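 also: run without ouabain in cells lacking the KCC2 cotransporter; slope of fluorescence scaled to its starting value between 10 and 20 s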
Active calls of the source: *; ? = inconclusive; / = no result given.

SMILES	ABCG2 inh	Cl transport mod	ROMK mod	PMI act satM6P	PMI act	ABCB1 inh	KCC2 sec1	KCC2 bumet counter	KCC2 secondary2	HEK counter1	KCC2 retest ouab	HEK counter2
C[n+]1c(-c2ccccc2)cc(-c2ccc(Cl)cc2)cc1-c1ccccc1	11	0.028	-1.4	1	1	2	/	/	/	/	/	/
CCOC(=O)C1CCN(C=C2C(=O)N(C)C(=S)N(C)C2=O)CC1	1	-0.53	-0.65	1	1	0	/	/	/	/	/	/
Cc1nn(Cc2ccccc2)c(Cl)c1C(=O)OCC(=O)NCC1CCCO1 (stereo not given)	8	1.2	1.3	0.9	1	1	/	/	/	/	/	/
CN1CCN(Cc2nc3ccccc3n2C)CC1	2	6.9*	/	0.9	0.9	1	0.0061	0.0047	?	0.0079	?	0.011
COc1cccc(-c2nc(CS(=O)CC(=O)N3CCC4(CC3)OCCO4)c(C)o2)c1 (stereo not given)	1	-5.5*	/	1	0.9	0	0.0071	0.0046	?	0.0066	0.017	0.0097
C/C(=N\N1CCCCCC1)c1c(O)n(C)c(=O)n(C)c1=O	/	0.59	/	/	/	/	/	/	/	/	/	/
O=C1CSC2N1CCNC21CCCCC1 (stereo not given)	0	-0.032	0.094	1.1	1.1	0	/	/	/	/	/	/
CC(NC(C)(C)C)C(=O)c1cccc(Cl)c1 (stereo not given)	1	7.7*	/	0.9	1.2	0	0.0058	0.0043	0.029	0.0071	0.018	0.0094
CCOC(=O)c1c(/N=C/C2C(=O)NC(=S)NC2=O)sc2c1CCC2	-1	-0.018	-0.81	2.1*	1.6	0	/	/	/	/	/	/
O=C(N/N=C/c1c(O)n(Cc2ccco2)c(=O)[nH]c1=O)c1ccccc1O	/	-0.85	-0.48	/	/	/	/	/	/	/	/	/
CC1(c2ccccc2)NCCN2C(=O)CSC21 (stereo not given)	4	-2.3	-0.0093	1	0.9	1	0.0086	0.0061	0.035	0.0045	0.02	0.011
OCCN1C2CCC1CC(O)(c1ccc(F)cc1)C2 (stereo not given)	2	-0.0032	-0.74	1	1	0	/	/	/	/	/	/
C=CCN1C(=O)NC(=O)/C(=C/c2ccoc2)C1=O	-2	-0.05	1.3	2.2*	1.6	-1	/	/	/	/	/	/
C=CCn1c(O)c(C(CC)=Nc2ccc(N(C)C)cc2)c(=O)[nH]c1=O	/	-0.46	/	/	/	/	/	/	/	/	/	/
CC1=CC(=O)OC2CC3OC4C[C@@H](C)C5OC6CC7O[C@]8(C)C/C=C\C9OC%10CC%11OC(CC(C)CO)CC(O)[C@]%11(C)OC%10CC9OC8C[C@]7(C)O[C@]6(C)CCC5OC4C[C@]3(C)OC12 (stereo not given in full)	0	0.94	/	1	0.9	2	/	/	/	/	/	/
Cc1ccc2c(c1)CC1(CN2C)C(=O)NC(=O)N(CCc2ccccc2)C1=O (stereo not given)	2	-0.15	0.78	2.1*	1.8	0	/	/	/	/	/	/
